Reference: ChEMBL document CHEMBL1938303, “Novel biologically active nitro and amino substituted benzimidazo[1,2-a]quinolines” (Bioorg Med Chem, 2011)
The source made the active and inactive calls. The rule behind the calls is not given here.

Experiments:
Nucleic Acid [1] = test: Binding affinity to calf thymus DNA assessed as binding constant at pH 7 by fluorescence quenching assay; type: nucleic-acid assay; settings: Bos taurus
In short: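 Calf thymus DNA in sodium cacodylate buffer (I = 0.05 mol dm⁻³, pH 7.0) was sonicated and filtered, with concentration taken as phosphate. Portions of DNA were added to the buffered compound, keeping absorbance below 0.05 at the excitation wavelength and DMSO below 1%. Emission was recorded from 350 to 600 nm. Ks came from non-linear Scatchard fitting, recalculated at fixed n = 0.2.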

Nucleic Acid [2] = test: Binding affinity to calf thymus DNA assessed as binding constant at pH 7 by UV-visible spectrophotometry; type: nucleic-acid assay; settings: Bos taurus
In short: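 Sonicated, filtered ct-DNA was quantified as phosphate. It was added in portions to the compound solution in sodium cacodylate buffer (I = 0.05 mol dm⁻³, pH 7.0), and absorbance changes were followed. Ks came from non-linear least-squares fitting to the Scatchard equation, with Ks recalculated for a fixed n of 0.2.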

Nucleic Acid [3] = test: Binding affinity to calf thymus DNA by CD-Spectroscopy; type: nucleic-acid assay; settings: Bos taurus
Nucleic Acid [4] = test: Binding affinity to calf thymus DNA assessed as change in melting temperature at compound to DNA molar ratio of 0.1 at pH 7 by thermal denaturation assay; type: nucleic-acid assay; settings: Bos taurus
In short: (§1)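 Absorbance of ct-DNA alone or with compound at 260 nm was recorded against temperature in sodium cacodylate buffer (I = 0.05 mol dm⁻³, pH 7.0). r = [compound]/[polynucleotide]. Ligand absorbance was subtracted and curves were normalised. Tm was the transition midpoint, taken from the first-derivative maximum or by tangent method. ΔTm = Tm(complex) − Tm(free DNA), averaged over at least two runs, ±0.5 °C.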

Nucleic Acid [5] = test: Binding affinity to calf thymus DNA assessed as change in melting temperature at compound to DNA molar ratio of 0.2 at pH 7 by thermal denaturation assay; type: nucleic-acid assay; settings: Bos taurus; in short: as §1
Nucleic Acid [6] = test: Binding affinity to calf thymus DNA assessed as change in melting temperature at compound to DNA molar ratio of 0.3 at pH 7 by thermal denaturation assay; type: nucleic-acid assay; settings: Bos taurus; in short: as §1
Nucleic Acid [7] = test: Binding affinity to calf thymus DNA assessed as intercalation measuring viscosity index at compound to DNA molar ratio of 0.2 at pH 7 by viscometry method; type: nucleic-acid assay; settings: Bos taurus
MOLT-4 = test: Antitumor activity against human MOLT4 cells assessed as growth inhibition after 72 hrs by MTT assay; type: functional, cell-based
In short: (§2)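 MCF-7, SW 620, HCT 116 and H 460 were grown as monolayers in DMEM, and MOLT-4 in suspension in RPMI, all with 10% FBS, 2 mM L-glutamine and penicillin/streptomycin at 37 °C in 5% CO2. Cells were seeded at 1×10^4 to 3×10^4 cells/mL on day 0. Compounds were added in ten-fold dilutions (10^-8 to 10^-4 M) for 72 h, then read by MTT at 570 nm. IC50 came from linear regression of percentage growth. Quadruplicate, at least two experiments.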

HCT-116 [8] = test: Antitumor activity against human HCT116 cells assessed as growth inhibition after 72 hrs by MTT assay; type: functional, cell-based; in short: as §2
SW-620 = test: Antitumor activity against human SW620 cells assessed as growth inhibition after 72 hrs by MTT assay; type: functional, cell-based; in short: as §2
MCF7 = test: Antitumor activity against human MCF7 cells assessed as growth inhibition after 72 hrs by MTT assay; type: functional, cell-based; settings: MCF7, 72 h; in short: as §2
NCI-H460 [9] = test: Antitumor activity against human H460 cells assessed as growth inhibition after 72 hrs by MTT assay; type: functional, cell-based; in short: as §2
[10] = Aqueous solubility of the compound; type: physicochemical; settings: buffer
HCT-116 [11] = test: Cell cycle arrest in human HCT116 cells assessed as accumulation at Sub G0/G1 phase at 5 uM after 24 hrs by flow cytometric analysis (reference value: 3 %); type: functional
HCT-116 [12] = test: Cell cycle arrest in human HCT116 cells assessed as accumulation at G0/G1 phase at 5 uM after 24 hrs by flow cytometric analysis (reference value: 40 %); type: functional
HCT-116 [13] = test: Cell cycle arrest in human HCT116 cells assessed as accumulation at S phase at 5 uM after 24 hrs by flow cytometric analysis (reference value: 39 %); type: functional
HCT-116 [14] = test: Cell cycle arrest in human HCT116 cells assessed as accumulation at G2/M phase at 5 uM after 24 hrs by flow cytometric analysis (reference value: 21 %); type: functional
HCT-116 [15] = test: Cell cycle arrest in human HCT116 cells assessed as accumulation at Sub G0/G1 phase at 5 uM after 48 hrs by flow cytometric analysis (reference value: 1 %); type: functional
HCT-116 [16] = test: Cell cycle arrest in human HCT116 cells assessed as accumulation at G0/G1 phase at 5 uM after 48 hrs by flow cytometric analysis (reference value: 40 %); type: functional
HCT-116 [17] = test: Cell cycle arrest in human HCT116 cells assessed as accumulation at S phase at 5 uM after 48 hrs by flow cytometric analysis (reference value: 35 %); type: functional
HCT-116 [18] = test: Cell cycle arrest in human HCT116 cells assessed as accumulation at G2/M phase at 5 uM after 48 hrs by flow cytometric analysis (reference value: 25 %); type: functional
[19] = Drug uptake in human H460 cell nucleus at 100 uM after 2 hrs by fluorescence microscopy; type: ADME, cell-based; settings: h460, 2 h
In short: (§3)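 H 460 cells were grown on cover slips (100,000 cells/well) in DMEM at 37 °C for 24 h. They were then exposed to 100 µM compound for 120 min, rinsed twice with PBS, and examined immediately for intrinsic compound fluorescence under a fluorescence microscope.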

[20] = Drug uptake in human H460 cell cytoplasm at 100 uM after 2 hrs by fluorescence microscopy; type: ADME, cell-based; settings: h460, 2 h; in short: as §3
[21] = Drug uptake in human H460 cell cytoplasm at 100 uM after 24 hrs by fluorescence microscopy; type: ADME, cell-based; settings: h460, 24 h
NCI-H460 [22] = test: Drug uptake in human H460 cells assessed as colocalization with endoplasmic reticulum at 100 uM after 2 hrs by fluorescence microscopy; type: ADME, cell-based; settings: nci-h460, 2 h

N#Cc1cc2cc(N)ccc2n2c1nc1ccccc12 [listing 1 of 2 here]
log Ks (Nucleic Acid [1]): 5.5 | log Ks (Nucleic Acid [2]): 5.1 | Activity (Nucleic Acid [3]): Active | ΔTm (Nucleic Acid [4]): 0.9 °C | ΔTm (Nucleic Acid [5]): 1.9 °C | ΔTm (Nucleic Acid [6]): 0.2 °C

CC[n+]1c(-c2ccccc2)c2cc(N)ccc2c2ccc(N)cc21
log Ks (Nucleic Acid [1]): 6 | Activity (Nucleic Acid [7]): Active

O=[N+]([O-])c1ccc2c(ccc3nc4ccccc4n32)c1
IC50 (MOLT-4; Homo sapiens, MOLT-4, 72 h): 3 µM | IC50 (HCT-116 [8]; Homo sapiens, HCT-116, 72 h): 6 µM | IC50 (SW-620; Homo sapiens, SW-620, 72 h): 6 µM | IC50 (MCF7): 4 µM | IC50 (NCI-H460 [9]; Homo sapiens, NCI-H460, 72 h): 8 µM

O=[N+]([O-])c1ccc(Cl)c(/C=C/c2nc3ccccc3[nH]2)c1
IC50 (MOLT-4; Homo sapiens, MOLT-4, 72 h): > 100 µM | IC50 (HCT-116 [8]; Homo sapiens, HCT-116, 72 h): 4 µM | IC50 (SW-620; Homo sapiens, SW-620, 72 h): 28 µM | IC50 (MCF7): 32 µM | IC50 (NCI-H460 [9]; Homo sapiens, NCI-H460, 72 h): > 100 µM

N#Cc1cc2cc(N)ccc2n2c1nc1ccccc12 [listing 2 of 2 here]
solubility [10]: Insoluble | IC50 (MOLT-4; molt-4): 6 µM | IC50 (HCT-116 [8]; hct-116): 4 µM | IC50 (SW-620; sw-620): 4 µM | IC50 (NCI-H460 [9]; nci-h460): 3 µM | Activity (HCT-116 [11]): 6% | Activity (HCT-116 [12]): 62% | Activity (HCT-116 [13]): 20% | Activity (HCT-116 [14]): 18% | Activity (HCT-116 [15]): 3% | Activity (HCT-116 [16]): 47% | Activity (HCT-116 [17]): 25% | Activity (HCT-116 [18]): 28%

Cl.N#Cc1cc2cc(N)ccc2n2c1nc1ccccc12
IC50 (MOLT-4; molt-4): 2 µM | IC50 (HCT-116 [8]; Homo sapiens, HCT-116, 72 h): 3 µM | IC50 (SW-620; Homo sapiens, SW-620, 72 h): 6 µM | IC50 (MCF7): 4 µM | IC50 (NCI-H460 [9]; Homo sapiens, NCI-H460, 72 h): 2 µM | Activity (HCT-116 [11]): 4% | Activity (HCT-116 [12]): 55% | Activity (HCT-116 [13]): 20% | Activity (HCT-116 [14]): 25% | Activity (HCT-116 [15]): 4% | Activity (HCT-116 [16]): 45% | Activity (HCT-116 [17]): 31% | Activity (HCT-116 [18]): 24% | Drug uptake [19]: Not Active | Drug uptake [20]: Active | Drug uptake [21]: Active | Drug uptake (NCI-H460 [22]): Active
